Bioassay records from PubChem BioAssay.
Kir21 inh: inhibitors of mouse Kir2.1 inward-rectifier potassium channel. P35561. HEK293-Kir2.1, FluxOR thallium flux fluorescence; stronger effect = lower value. B-score at 10 µM. 310,000 tested, 0.85% active;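 active = fluorescence ratio B-score at or below minus 3 SD of library scores, with starting-brightness B-score within 2 SD, cut at about -4.2 in these data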;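 also: channel flux triggered by added potassium and thallium sulfate stimulus; B-score of peak minus minimum fluorescence over baseline after thallium stimulus; more negative B-score means stronger Kir2.1 block with less thallium influx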
TRPC6 activator: activates the mouse TRPC6 cation channel | Q61143 | B-score at 10 µM | HEK293-TRPC6 membrane potential dye fluorescence; stronger effect = higher value | 310,000 tested, 0.13% active;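 active = B-score of the integrated fluorescence ratio above library mean plus 3 SD, and starting fluorescence ratio within library mean plus 5 SD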;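 also: higher score means more depolarization so channel activation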
TRPC4 act: opens the mouse TRPC4 cation channel. 310,000 tested, 0.49% active. HEK293 TRPC4beta/mu-opioid, Fluo4 calcium fluorescence; stronger effect = higher value. B-score at 10 µM. Q9QUQ5;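 active = B-score above 5 SD of library B-scores, and initial fluorescence ratio not above library mean plus 5 SD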;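 also: positive B-score marks a calcium rise read as TRPC4 activation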
Target sequence (Q9QUQ5 whole entry, looked up): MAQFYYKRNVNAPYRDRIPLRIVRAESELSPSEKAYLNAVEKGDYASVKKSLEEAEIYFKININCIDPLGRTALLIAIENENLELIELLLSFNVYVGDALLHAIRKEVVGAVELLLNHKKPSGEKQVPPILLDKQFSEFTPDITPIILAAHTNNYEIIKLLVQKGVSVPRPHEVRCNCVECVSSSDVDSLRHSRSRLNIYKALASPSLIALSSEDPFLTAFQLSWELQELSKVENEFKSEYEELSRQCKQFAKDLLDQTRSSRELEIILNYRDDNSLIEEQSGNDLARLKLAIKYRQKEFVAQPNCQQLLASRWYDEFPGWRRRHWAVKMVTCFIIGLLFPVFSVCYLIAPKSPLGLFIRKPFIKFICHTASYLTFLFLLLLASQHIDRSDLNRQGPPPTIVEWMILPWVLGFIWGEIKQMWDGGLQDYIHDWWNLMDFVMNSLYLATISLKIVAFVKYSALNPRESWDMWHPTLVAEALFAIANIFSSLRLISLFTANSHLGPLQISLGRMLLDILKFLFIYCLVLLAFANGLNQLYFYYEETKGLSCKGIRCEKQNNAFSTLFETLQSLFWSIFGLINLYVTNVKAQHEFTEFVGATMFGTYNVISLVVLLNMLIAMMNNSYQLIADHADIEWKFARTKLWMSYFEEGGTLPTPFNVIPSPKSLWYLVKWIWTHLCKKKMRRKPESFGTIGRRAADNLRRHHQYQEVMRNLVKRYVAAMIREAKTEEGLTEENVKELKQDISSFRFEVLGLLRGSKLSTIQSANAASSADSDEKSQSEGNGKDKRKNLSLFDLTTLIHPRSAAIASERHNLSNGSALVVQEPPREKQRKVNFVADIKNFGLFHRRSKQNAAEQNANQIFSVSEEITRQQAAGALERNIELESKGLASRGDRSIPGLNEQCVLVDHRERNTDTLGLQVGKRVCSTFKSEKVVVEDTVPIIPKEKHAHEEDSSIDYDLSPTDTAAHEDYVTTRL
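Incubation: 45 min room-temperature Fluo4 loading, 110 s read / System: HEK293 cells stably co-expressing mouse TRPC4beta and mu-opioid receptor / Signal: Fluo4 fluorescence, kinetic / Control set: buffer (low) and maximal DAMGO (high) / Measure: integrated baseline-normalised fluorescence ratio, converted to per-well B score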
TRPC4 inh: inhibitors of mouse TRPC4 channel. B-score at 10 µM. AID 2247. 300,000 tested, 0.39% active. Q9QUQ5. HEK293 TRPC4beta/mu-opioid, DAMGO-evoked Fluo4 calcium flux; stronger effect = lower value;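 active = B-score over 3 SD under the library average, no early fluorescence shift, positive overall ratio signal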
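Assay system: Stable TRPC4beta/mu-opioid receptor HEK293 cells | Reagent: DAMGO in two steps, submaximal then maximal | Compound dosing: Single concentration per test compound | Signal: Fluo4 Ca2+ flux fluorescence | Evaluation: Per-well B score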
TRPC4 potent: allosteric potentiators of mouse TRPC4 channel | 310,000 tested, 0.42% active | B-score at 10 µM | HEK293 TRPC4beta/mu-opioid, DAMGO EC20, Fluo-4 Ca2+ flux; stronger effect = higher value | Q9QUQ5;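 active = B-score of calcium response area above 5 SD of library B-scores, with initial fluorescence ratio within 5 SD of library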;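 also: B-score of integrated fluorescence ratio over time as area under calcium response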
TRPC6 inh: mouse TRPC6 channel inhibition | Q61143 | HEK293-TRPC6, membrane potential dye, ACh-evoked depolarization; stronger effect = lower value | 310,000 tested, 1.1% active | B-score at 10 µM;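 active = B-score under library mean minus 3 SD, initial fluorescence not abnormally high, positive integrated signal ratio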;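 also: B-score derived from integrated fluorescence ratio over the kinetic read; more negative B-score means stronger inhibition of depolarization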
An asterisk follows results filed as active; i = inactive. Hits are enriched below; roughly 2.9% of the tested compounds scored in any of these assays.

SMILES | Kir21 inh | TRPC6 activator | TRPC4 act | TRPC4 inh | TRPC4 potent | TRPC6 inh
O=C(/C(=C/c1ccccc1)n1cncn1)c1ccc(Cl)cc1Cl | -13* | i | i | i | i | i
Cc1sc(N2C(=O)C3C(C2=O)[C@H]2C=C[C@@H]3C2)c(C#N)c1C (some centres undefined) | 1.1 | i | i | i | i | i
CCOC(=O)/C(=C/c1ccc(OC(=O)c2ccncc2)cc1)C(C)=O | -1 | i | i | i | i | i
Cc1cc(-c2ccc(C)c(S(=O)(=O)NCCCN3CCCCCC3)c2)on1 | 0.65 | i | i | i | 10* | i
CCCCN1C2=NCCCN2c2ccccc21 | 1.1 | i | i | i | i | i
COc1cccc(OC)c1OCc1cc(C2C3CCCC=C3C(C#N)=C(N)C2(C#N)C#N)c(C)cc1C (centres undefined) | -1.2 | i | i | i | i | i
CC(C)c1nc2n[nH]c(N)c2c2c1CCCC2 | -6.8* | i | i | i | i | i
COc1ccc(C(CNC(=O)Cc2ccc3ccccc3c2)N(C)C)cc1 (centres undefined) | -1.3 | i | 135* | -6* | i | i
COCCCNC(=O)c1cc2c(-c3cccc(OC)c3)nn(C)c2s1 | 0.07 | i | i | i | i | i
CCOC(=O)C1=C(C)N(C)C(=S)NC1c1ccccc1Cl (centres undefined) | -2.1 | i | i | i | i | i
COc1cc(OC)c(OC)cc1CN1CCCC(C(=O)c2ccccc2SC)C1 (centres undefined) | -1.7 | i | i | i | i | i
Cc1cccc(NCc2nc(SCC(=O)Nc3ccccc3)n[nH]2)c1 | -0.82 | i | i | i | i | i
Cc1ccccc1N1CC(O)(c2ccccc2)[N+]2=C1SCC2 (centres undefined) | 0.97 | i | 83* | i | i | i
O=C(NCc1cccnc1)C1CC2c3ccccc3C1c1ccccc12 (centres undefined) | -0.27 | i | i | i | i | i
CCc1ccc(C(=O)CN2CCSC2=N)cc1 | -4.5* | i | i | i | i | i
COc1ccc(-c2cc(=O)oc3c(C)c(O)c(CN(C)C)cc23)cc1 | 0.15 | i | i | i | i | i
CC(=O)c1ccc(NC2=C(N3CCOCC3)C(=O)c3ccccc3C2=O)cc1 | 0.01 | i | i | i | i | i
COc1ccc(Nc2nc(N)nc(CN3CCN(c4ccccn4)CC3)n2)cc1 | -1 | i | i | i | i | i
CCOC(=O)C1CCCN(CCC(=O)Nc2cccc(C)c2)C1 (centres undefined) | -1.9 | i | 54* | i | i | i
COc1ccc(CCNC(=O)COc2cccc3c2OC(C)(C)C3)cc1OC | -5.8* | i | i | i | i | i
O=C1Cc2ccccc2Sc2c(OCCN3CCCCC3)cccc21 | -7.7* | i | i | i | i | i
CCOC(=O)C(Sc1cc(C)nc(N)n1)C(C)=O (centres undefined) | -0.36 | i | i | i | i | i
CCCCCCC1C(C#N)=C(N)OC2=C1C(=O)CC(C)(C)C2 (centres undefined) | -0.36 | i | i | i | i | i
COc1cc(/C=C(/C#N)C(=O)c2c(C)[nH]c3ccccc23)ccc1OCC#N | -0.21 | i | i | i | 10* | i
COc1ccc(C(=O)C2CCCN(Cc3c(C)[nH]c4ccccc34)C2)c(OC)c1 (centres undefined) | 0.86 | i | i | i | i | -5*
SMILES | Kir21 inh | TRPC6 activator | TRPC4 act | TRPC4 inh | TRPC4 potent | TRPC6 inh
Cc1c(O)c(CN2CCCCC2)cc2c1oc(=O)c1ccccc12 | 0.31 | i | i | i | i | i
CN1CCN(Cc2cc(=O)oc3cc4c(cc23)CCC4)CC1 | -1.9 | i | i | i | i | i
CN(C)CCCN(C(=O)c1ccc2ccccc2c1)c1nc2cc3c(cc2s1)OCO3 | -3.3 | i | i | i | i | i
Cn1cc(CNCc2cnc3ccccn23)c(-c2ccc(Oc3ccccc3)cc2)n1 | -3.3 | i | i | i | i | i
CSc1cccc(CN2CCC(Oc3cccc(C(=O)N4CCCC4)c3)CC2)c1 | -4.8* | i | i | i | i | i
CN(C(=O)CCn1c(=S)oc2ccccc21)c1ccc(F)cc1 | -5.6* | i | i | i | i | i
Nc1cc(=O)nc(SCC(=O)N2CCN(c3ccccc3)CC2)n1-c1ccc(F)cc1 | 0.81 | i | i | -6* | i | i
Cc1ncsc1CCOC(=O)c1cccnc1 | 1.8 | i | i | i | i | i
S=c1[nH]nc(COc2ccc(Cl)cc2Cl)n1-c1ccccc1 | 0.19 | i | 54* | i | i | i
CCCCN(C)CCC(=O)Nc1ccc2c(c1)CCC2 | -0.26 | i | 63* | i | i | i
CCC(CC)NC(=O)c1ccc2nc[nH]c2c1 | -1.2 | i | i | i | i | i
Cc1ccc(NS(=O)(=O)c2ccc(NS(=O)(=O)c3cccs3)cc2)cc1 | -1 | i | i | i | 16* | i
COC(=O)C1(C)NC(c2ccc(O)cc2)C2C(=O)N(c3ccccc3)C(=O)C21 (centres undefined) | -1.3 | i | i | i | i | i
CCCCOC(=O)c1ccc(NC(=O)c2c(OC)cccc2OC)cc1 | 0 | i | i | i | i | i
CCc1nnc(SCC(=O)Nc2ccc(NC(C)=O)cc2)n1-n1cccc1 | 2.2 | i | i | i | i | i
CCN(CCC(=O)Nc1cc(OC)cc(OC)c1)Cc1ccccc1 | -1.8 | i | 60* | i | i | i
OCC1(CCCc2ccccc2)CCN(Cc2cc(F)ccc2F)CC1 | -4.4* | i | i | -7* | i | i
COc1cccc(CNC(=O)C2CCN(Cc3cnn(-c4ccccc4)c3-n3cccc3)CC2)c1 | -2 | i | 44* | i | i | i
N=c1c(C(=O)NCc2ccc(F)cc2)cc2c(=O)n3ccccc3nc2n1Cc1ccco1 | 2 | i | i | i | 15* | i
CCCCn1c(=NC(=O)c2cccnc2)c(C(=O)OCC)cc2c(=O)n3ccccc3nc21 | 3.2 | i | i | i | 46* | i
COc1cccc(N2C(=O)CC(N3CCN(CCN=CC4=C(O)CC(C)(C)CC4=O)CC3)C2=O)c1 (centres undefined) | 2 | i | i | i | 16* | i
CCn1c2ccccc2c2cc(NC(=O)CN3CCCC3)ccc21 | -3.5 | i | i | i | 28* | i
CCOc1cc(CNCc2ccncc2)cc(Br)c1OCc1ccc(F)cc1 | -13* | i | i | i | i | i
